# Laboratory results from ChEMBL document CHEMBL3399929 (Bioorg Med Chem, 2015).
# The source made the active and inactive calls. The calls are words filed in the database; no cut-off is given here.
# Experiments:
# [1] = Inhibition of Mycobacterium smegmatis TMC 607 ATP synthase incubated for 10 mins prior to NADH addition measured after 1 hr by luminescence assay; parameters: species or system Mycolicibacterium smegmatis
# [2] = system: Mycobacterium tuberculosis; experiment: Antimycobacterial activity against Mycobacterium tuberculosis H37Rv after 4 weeks by agar dilution assay; type: functional; conditions: for MIC: Mycobacterium tuberculosis, H37Rv, 672 h, read-out: MIC100
# Procedure, shortened: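 Agar dilution method. DMSO stocks (5 mg/mL) were serially diluted in DMSO, and 0.1 mL of each was mixed into 1.9 mL Middlebrook 7H10 agar with OADC and set as slants. Each tube received about 10^5 bacilli from a 3-week Lowenstein–Jensen culture suspended in saline with 0.05% Tween-80. Tubes were incubated at 37 °C for 4 weeks. MIC was the lowest concentration with no visible growth.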
# [3] = Cytotoxicity against African green monkey Vero cells after 72 hrs yb resazurin assay; type: cell-based; conditions: chlorocebus sabaeus
# Procedure, shortened: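 Vero cells were seeded overnight in RPMI with 10% heat-inactivated FBS at 37 °C, 5% CO2. Cells were exposed in triplicate to concentrations from 100 to 1.56 µg/mL for 72 h. Resazurin (0.1%) was then added for 4–5 h, and fluorescence was read at ex 530/em 590 nm. CC50 was derived from the fluorescence plot.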
# [4] = Selectivity index, ratio of CC50 for African green monkey Vero cells to MIC100 for Mycobacterium tuberculosis H37Rv; type: toxicity, cell-based; conditions: read-out: Selectivity Index
# Procedure, shortened: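 Selectivity index is CC50 from the Vero resazurin assay divided by the agar-dilution MIC against H37Rv.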
# [5] = system: Mycobacterium tuberculosis H37Rv; experiment: Inhibition of Mycobacterium tuberculosis H37Rv ATP synthase assessed as reduction in total ATP content at 50 ug/ml after 18 hrs by bead-vortexing settling method
# Procedure, shortened: (§1)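 H37Rv was declumped by bead-vortexing and settling, adjusted to McFarland 1, then diluted 100-fold. Portions of 1 mL in tubes with 0.5 mm glass beads were exposed to compound for 18 h at 37 °C. Samples were heated 8–10 min, chilled on ice, and bead-beater lysed. Cleared lysate ATP was measured by luciferase assay.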
# [6] = system: Mycobacterium tuberculosis H37Rv; experiment: Inhibition of Mycobacterium tuberculosis H37Rv ATP synthase assessed as reduction in total ATP content at 12.5 ug/ml after 18 hrs by bead-vortexing settling method; procedure, shortened: as §1
# [7] = Inhibition of Swiss mouse liver ATP synthase after 1 hr
# Procedure, shortened: (§2)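 Liver mitochondria came from an overnight-fasted adult Swiss mouse, isolated by differential centrifugation in sucrose/Tris-MOPS/EGTA buffer pH 7.4 and assayed the same day. Mitochondria (100 µg) were stirred at room temperature with 100 µM compound in Tris/HCl, sucrose, 5 mM MgCl2 and 100 µM diadenosine pentaphosphate, pH 7.4. The reaction was started with 1 mM ADP, 20 mM Pi and 50 mM succinate, stopped after 1 h with EDTA-TCA, and ATP was read by luciferase.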
# [8] = Selectivity ratio of IC50 for Mycobacterium smegmatis TMC 607 ATP synthase to IC50 for Swiss mouse liver ATP synthase
# [9] = system: Mycobacterium tuberculosis; experiment: Bactericidal activity against non-replicating Mycobacterium tuberculosis H37Rv Wayne model under hypoxic/oxygen depleted conditions assessed as log reduction after 4 days by serial dilution assay; type: functional
# Procedure, shortened: (§3)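 Wayne hypoxia model. A mid-log 7H9 culture was diluted to about 10^5 cfu/mL, and 10 mL was sealed in 20 mL headspace vials. Vials were stirred slowly at 37 °C for 20–22 days, until methylene blue indicator (1.5 µg/mL) decolorized. Drug was then injected through the septum, and vials were incubated 4 more days at 37 °C. Tests were run in duplicate, with CFU counted on 7H10 agar plates.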
# [10] = system: Mycobacterium tuberculosis; experiment: Bactericidal activity against non-replicating Mycobacterium tuberculosis H37Rv Wayne model under hypoxic/oxygen depleted conditions assessed as log reduction at 100 ug/ml after 4 days by serial dilution assay; type: functional; procedure, shortened: as §3
# [11] = system: Mycobacterium tuberculosis; experiment: Bactericidal activity against non-replicating Mycobacterium tuberculosis H37Rv Wayne model under hypoxic/oxygen depleted conditions assessed as log reduction at 10 ug/ml after 4 days by serial dilution assay; type: functional; procedure, shortened: as §3
# Escherichia coli = experiment: Antibacterial activity against Escherichia coli ATCC 9637 at 50 ug/ml; type: functional, organism-based
# Staphylococcus aureus = experiment: Antibacterial activity against Staphylococcus aureus ATCC 25923 at 50 ug/ml; type: functional, organism-based
# Klebsiella pneumoniae = experiment: Antibacterial activity against Klebsiella pneumoniae ATCC 27736 at 50 ug/ml; type: functional, organism-based
# Pseudomonas aeruginosa = experiment: Antibacterial activity against Pseudomonas aeruginosa ATCC BAA-427 at 50 ug/ml; type: functional, organism-based
# Candida albicans = experiment: Antifungal activity against Candida albicans at 50 ug/ml; type: functional, organism-based
# Cryptococcus neoformans = experiment: Antifungal activity against Cryptococcus neoformans at 50 ug/ml; type: functional, organism-based
# Sporothrix schenckii = experiment: Antifungal activity against Sporothrix schenckii at 50 ug/ml; type: functional, organism-based
# [12] = system: Trichophyton mentagrophytes; experiment: Antifungal activity against Trichophyton mentagrophytes at 50 ug/ml; type: functional, organism-based
# Aspergillus fumigatus = experiment: Antifungal activity against Aspergillus fumigatus at 50 ug/ml; type: functional, organism-based
# Candida parapsilosis = experiment: Antifungal activity against Candida parapsilosis ATCC 22019 at 50 ug/ml; type: functional, organism-based
# [13] = Cytotoxicity against mouse bone marrow macrophages […]; type: cell-based; conditions: macrophage
# [14] = system: Mycobacterium tuberculosis H37Rv; experiment: Inhibition of Mycobacterium tuberculosis H37Rv ATP synthase assessed as reduction in total ATP content at 0.5 ug/ml after 18 hrs by bead-vortexing settling method; procedure, shortened: as §1
# [15] = system: Mycolicibacterium smegmatis; experiment: Inhibition of Mycobacterium smegmatis TMC 607 ATP synthase at 100 uM incubated for 10 mins prior to NADH addition measured after 1 hr by luminescence assay
# Procedure, shortened: (§4)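 Inverted membrane vesicles from M. smegmatis were diluted to 100 µg protein/mL in 50 mM MOPS pH 7.5 with 10 mM MgCl2. Vesicles were preincubated with compound for 10 min at room temperature with stirring, then given 2.5 mM NADH for 1 min. The reaction was started with 1 mM ADP plus 10 mM potassium phosphate and run for 1 h. It was quenched with EDTA/TCA, and ATP was read by luciferase luminescence.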
# [16] = biological target: ATP synthase (Mycobacterium tuberculosis) (UniProt P9WPU9+P9WPU5+P9WPU7+P9WPV5+P9WPS1+P9WPV1+P9WPV7+P9WPV3); experiment: Inhibition of Mycobacterium tuberculosis H37Rv ATP synthase assessed as reduction in total ATP content at 100 uM after 18 hrs by bead-vortexing settling method; type: protein-complex assay; procedure, shortened: as §1
# Mus musculus = species on record: Mus musculus; experiment: Inhibition of Swiss mouse liver ATP synthase at 100 uM after 1 hr; procedure, shortened: as §2
# [17] = system: Mycobacterium tuberculosis; experiment: Bactericidal activity against non-replicating Mycobacterium tuberculosis H37Rv Wayne model under hypoxic/oxygen depleted conditions assessed as log reduction at 50 ug/ml after 4 days by serial dilution assay; type: functional; procedure, shortened: as §3
# [18] = system: Mycolicibacterium smegmatis; experiment: Inhibition of Mycobacterium smegmatis TMC 607 ATP synthase at 0.3 uM incubated for 10 mins prior to NADH addition measured after 1 hr by luminescence assay; procedure, shortened: as §4
# [19] = system: Mycobacterium tuberculosis; experiment: Bactericidal activity against non-replicating Mycobacterium tuberculosis H37Rv Wayne model under hypoxic/oxygen depleted conditions assessed as log reduction at 5 ug/ml after 4 days by serial dilution assay; type: functional; procedure, shortened: as §3
# [20] = system: Mycobacterium tuberculosis; experiment: Antimycobacterial activity against Mycobacterium tuberculosis H37Rv infected in mouse chronic TB model assessed as survival rate at 490 umol/kg administered via esophageal cannula 6 times a week for 4 weeks relative to untreated control; type: functional; conditions: 672 h
# Procedure, shortened: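 Male Balb/C mice (8–10 weeks, 18–20 g), ten per group, were infected intravenously with 5 × 10^6 CFU H37Rv in 0.2 mL. Dosing by gavage began on day 1, six times weekly for 4 weeks, with the last dose on day 28. Survival was followed to day 30. Survivors were sacrificed on day 30, and lung and spleen homogenates were plated on 7H10/OADC at 37 °C for 4–6 weeks. Results were compared with an untreated infected group.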
smiles,measurement,setting,value
CCN(CC)Cc1cc(N(c2cc(C)nc3cc(Cl)ccc23)S(=O)(=O)c2ccc(Cl)c(Cl)c2)ccc1O,IC50,[1]; read-out: IC50,1260 nM
CCN(CC)Cc1cc(N(c2cc(C)nc3cc(Cl)ccc23)S(=O)(=O)c2ccc(Cl)cc2Cl)ccc1O,IC50,[1]; read-out: IC50,630 nM
same,MIC100,[2],3.12 µg/mL
same,CC50 at 72 h,[3],> 300 µg/mL
same,selectivity ratio,[4],> 48
same,inhibition,[5],26%
same,inhibition,[6],54%
same,IC50,[7],> 100000 nM
same,Ratio IC50,[8],> 155
same,MIC100,[9],3.12 µg/mL
same,log10CFU/ml,[10],1.64
same,log10CFU/ml,[11],0.79
same,Activity,Escherichia coli,inactive
same,Activity,Staphylococcus aureus,inactive
same,Activity,Klebsiella pneumoniae,inactive
same,Activity,Pseudomonas aeruginosa,inactive
same,Activity,Candida albicans,inactive
same,Activity,Cryptococcus neoformans,inactive
same,Activity,Sporothrix schenckii,inactive
same,Activity,[12],inactive
same,Activity,Aspergillus fumigatus,inactive
same,Activity,Candida parapsilosis,inactive
same,Activity,[13],Non-toxic
CCN(CC)Cc1cc(N(c2cc(C)nc3cc(Cl)ccc23)S(=O)(=O)c2c(C(C)C)cc(C(C)C)cc2C(C)C)ccc1O,IC50,[1]; read-out: IC50,3290 nM
CCN(CC)Cc1cc(N(c2cc(C)nc3cc(Cl)ccc23)S(=O)(=O)c2ccc([N+](=O)[O-])cc2)ccc1O,IC50,[1]; read-out: IC50,390 nM
same,MIC100,[2],6.25 µg/mL
same,CC50 at 72 h,[3],55 µg/mL
same,selectivity ratio,[4],18
CO[C@H]1/C=C/O[C@@]2(C)Oc3c(C)c(O)c4c(O)c(c(/C=N/N5CCN(C)CC5)c(O)c4c3C2=O)NC(=O)/C(C)=C\C=C\[C@H](C)[C@H](O)[C@@H](C)[C@@H](O)[C@@H](C)[C@H](OC(C)=O)[C@@H]1C,inhibition,[14],69.6%
CCN(CC)Cc1cc(N(c2cc(C)nc3cc(Cl)ccc23)S(=O)(=O)c2cc(C)cc(C)c2)ccc1O,IC50,[1]; read-out: IC50,1830 nM
CCN(CC)Cc1cc(N(c2cc(C)nc3cc(Cl)ccc23)S(=O)(=O)c2ccc(C#N)cc2)ccc1O,IC50,[1]; read-out: IC50,740 nM
same,MIC,[2],> 12.5 µg/mL
CCN(CC)Cc1cc(N(c2cc(C)nc3cc(Cl)ccc23)S(=O)(=O)c2cccs2)ccc1O,IC50,[1]; read-out: IC50,1570 nM
CCN(CC)Cc1cc(N(c2cc(C)nc3cc(Cl)ccc23)S(=O)(=O)c2cc(Cl)ccc2Cl)ccc1O,IC50,[1]; read-out: IC50,1340 nM
CCN(CC)Cc1cc(N(c2cc(C)nc3cc(Cl)ccc23)S(=O)(=O)c2cccc3ccccc23)ccc1O,IC50,[1]; read-out: IC50,1000 nM
same,MIC,[2],12.5 µg/mL
C(=NC1CCCCC1)=NC1CCCCC1 [DICYCLOHEXYLCARBODIIMIDE],inhibition,[15],99.5%
same,inhibition,[16],30%
same,inhibition,Mus musculus,83%
same,MIC100,[9],inactive
same,log10CFU/ml,[10],4.68
CCN(CC)Cc1cc(Nc2cc(C)nc3cc(Cl)ccc23)ccc1O,IC50,[1]; read-out: IC50,5450 nM
same,MIC,[2],> 50 µg/mL
CCN(CC)Cc1cc(N(c2cc(C)nc3cc(Cl)ccc23)S(=O)(=O)c2ccc(Cl)s2)ccc1O,IC50,[1]; read-out: IC50,360 nM
same,MIC100,[2],6.25 µg/mL
Cc1ncc([N+](=O)[O-])n1CCO [METRONIDAZOLE],IC50,[1],Not Active
same,MIC100,[9],inactive
same,log10CFU/ml,[17],1.16
CCN(CC)Cc1cc(N(c2cc(C)nc3cc(Cl)ccc23)S(=O)(=O)[C@@]23CCC(CC2=O)C3(C)C)ccc1O,IC50,[1]; read-out: IC50,3410 nM
CCN(CC)Cc1cc(N(c2cc(C)nc3cc(Cl)ccc23)S(=O)(=O)c2c(C)cc(C)cc2C)ccc1O,IC50,[1]; read-out: IC50,1040 nM
CCN(CC)Cc1cc(N(c2cc(C)nc3cc(Cl)ccc23)S(=O)(=O)c2cccc(C(F)(F)F)c2)ccc1O,IC50,[1]; read-out: IC50,1360 nM
CCN(CC)Cc1cc(N(c2cc(C)nc3cc(Cl)ccc23)S(=O)(=O)c2ccc3ccccc3c2)ccc1O,IC50,[1]; read-out: IC50,920 nM
same,MIC,[2],> 25 µg/mL
NNC(=O)c1ccncc1 [ISONIAZID],IC50,[1],Not Active
same,inhibition,[18],0%
same,MIC,[2],0.1 µg/mL
same,inhibition,[14],78.5%
same,MIC,"[9]; Mycobacterium tuberculosis, H37Rv, 96 h, read-out: MIC100",≤ 0.12 µg/mL
same,log10CFU/ml,[19],0.21
CCN(CC)Cc1cc(N(c2cc(C)nc3cc(Cl)ccc23)S(=O)(=O)c2cccc3cccnc23)ccc1O,IC50,[1]; read-out: IC50,1850 nM
CC[C@@H](CO)NCCN[C@@H](CC)CO [ETHAMBUTOL],survival at 490 µmol/kg,[20],90%
CCN(CC)Cc1cc(N(c2cc(C)nc3cc(Cl)ccc23)S(=O)(=O)c2ccc(Cl)cc2)ccc1O,IC50,[1]; read-out: IC50,530 nM
same,MIC100,[2],6.25 µg/mL
same,CC50 at 72 h,[3],> 300 µg/mL
same,selectivity ratio,[4],> 48
same,Activity,[13],Non-toxic
